Test results as given in ChEMBL document CHEMBL4627349, “Synthesis and evaluation of the performance of a small molecule library based on diverse tropane-related scaffolds” (Bioorg Med Chem, 2020).
The source made the active and inactive calls.

Assays:
[1] = Inhibition of Hedgehog signaling pathway in mouse C3H10T1/2 cells assessed as reduction in osteoblast differentiation measured after 96 hrs by alkaline phosphatase CDP-star substrate based luminescence assay; format: cell-based; settings: C3H 10T1/2, 96 h
[2] = Cytotoxicity against mouse C3H10T1/2 cells assessed as effect on cell viability at 10 uM relative to control; format: cell-based, C3H 10T1/2; settings: read-out: Activity
Procedure, shortened: (§1)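 Single-concentration primary screen at 10 µM in an osteoblast differentiation assay for Hedgehog signalling inhibition, with cell viability monitored alongside. Hits were defined as at least 50% inhibition of signalling with <20% impact on cell viability.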

[3] = system: C3H 10T1/2; experiment: Inhibition of Hedgehog signaling pathway in mouse C3H10T1/2 cells assessed as reduction in osteoblast differentiation at 10 uM measured after 96 hrs by alkaline phosphatase CDP-star substrate based luminescence assay relative to control; format: cell-based; procedure, shortened: as §1
[4] = system: Plasmodium falciparum; experiment: Antiplasmodial activity against chloroquine-sensitive Plasmodium falciparum NF54 by lactate dehydrogenase assay; format: functional, organism-based
Procedure, shortened: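 Dose-response format against chloroquine-susceptible NF54 parasites, with lactate dehydrogenase activity as the parasite-viability marker.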

With `CS(=O)(=O)C1CC2c3c(c4ccccc4n3CC#N)CC1N2Cc1ccccc1` (centres undefined) the EC50 [1] was 4.2 µM, the viability at 10 µM [2] was less than 20% and the inhibition [3] was greater than 50%.

For `CN1C2CC(S(C)(=O)=O)C1C(c1ccc(F)cc1)CC2OCc1ccc(C#N)cc1` (centres undefined), the IC50 [4] was 5.5 µM.

For `CS(=O)(=O)C1CC2C(=O)c3n[nH]c(C(=O)O)c3C1N2Cc1ccccc1` (centres undefined), the IC50 [4] was 5.4 µM.

`CN(Cc1ccc(OC(F)(F)F)cc1)C1CCC2C(S(C)(=O)=O)CC1N2C` (centres undefined) showed an IC50 [4] of 5.7 µM.

Work on `CS(=O)(=O)C1CC2c3c(c4ccccc4n3S(C)(=O)=O)CC1N2Cc1ccccc1` (centres undefined) yielded an EC50 [1] of 4.4 µM, a viability at 10 µM [2] of less than 20% and an inhibition [3] greater than 50%.

With `CS(=O)(=O)C1CC2c3ncccc3CC1N2Cc1ccccc1` (centres undefined) the Activity [4] was “Active”.

With `CN1C2CC(S(C)(=O)=O)C1C1CN(c3ccccn3)CC1C2O` (centres undefined) the IC50 [4] was 5.4 µM.

In the case of `CN1C2CC(S(C)(=O)=O)C1Cc1c(-c3ccccc3)ccnc12` (centres undefined), the Activity [4] is reported as “Active”.

For `CN1C2CC(S(C)(=O)=O)C1Cc1cccnc12` (centres undefined), the Activity [4] was “Active”.

In the case of `CN1C2CC(S(=O)(=O)N(C)C)C1Cc1cccnc12` (centres undefined), the Activity [4] is reported as “Active”.
